Platelet DG rel: platelet dense granule release activity. human platelet-rich plasma, SFLLRN dense granule ATP release, luminescence. inhibition, %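 (compounds screened at 7.5 µM in platelet-rich plasma)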. hit rate 0.22% among 300,000. AID 1663;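 active = mean replicate score, as percent of positive control, at or above 50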
SENP8 block-1: blocks the human protease SENP8; AID 2540; Q96LD8; inhibition, % at 10 µM; purified SENP8, Z-RLRGG-aminoluciferin cleavage, luminescence; hit rate 1.2% among 330,000; in the data active = inhibition above about 50%
SENP8 block-2: inhibitors of human SENP8 protease; AID 602440; hit rate 0.64% among 360,000; recombinant SENP8, Nedd8 substrate fluorescence; inhibition, % at 20 µM; Q96LD8; in the data active = inhibition mostly above about 40%, no sharp cut-off; inactive = mostly below about 27%
SENP7 block: inhibitors of human SENP7 protease | Q9BQF6 | recombinant SENP7, Z-RLRGG-aminoluciferin luminescence, 40 min | inhibition, % at 5 µM | hit rate 1.5% among 330,000 | AID 434973;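 active = inhibition above about 50% at the single test dose, limit read from the data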;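 also: plate controls were DMSO with enzyme for no effect and no enzyme buffer wells for full effect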
SENP1 FRET inh: blocks the human SENP1 SUMO protease catalytic domain. Q9P0U3. recombinant SENP1 catalytic domain, CyPet-SUMO1-YPet FRET cleavage. inhibition, % at 10 µM. hit rate 0.21% among 360,000;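 active = inhibition at least 30% at 10 µM, raw YFP signal under a set limit, fluorescence ratio 0.5 to 1.5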;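 also: 0% = enzyme with DMSO and 100% = no enzyme wells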
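Controls: no-enzyme wells low, DMSO-plus-enzyme wells high control. Test system: human recombinant His6-tagged SENP1 catalytic domain enzyme. Reagent: SFCypet-SUMO1-SFYpet FRET protein substrate, 25 nM final. Doses: one dose per compound, 10 µM, 0.5% DMSO. Detection: FRET, CFP and YFP emission. Timing: 50 min reaction at room temperature.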
SENP6 block: inhibitors of human SENP6 protease. hit rate 1.8% among 330,000. Recombinant SENP6 catalytic domain, aminoluciferin luminescence. inhibition, % at 10 µM. Q9GZR1. AID 2599;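 active = inhibition above about 50% at the single tested dose, limit read from the data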;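 also: plate controls were DMSO wells with enzyme for no effect and DMSO wells lacking enzyme for full effect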
Target sequence (Q9GZR1 628-1112 limits assumed): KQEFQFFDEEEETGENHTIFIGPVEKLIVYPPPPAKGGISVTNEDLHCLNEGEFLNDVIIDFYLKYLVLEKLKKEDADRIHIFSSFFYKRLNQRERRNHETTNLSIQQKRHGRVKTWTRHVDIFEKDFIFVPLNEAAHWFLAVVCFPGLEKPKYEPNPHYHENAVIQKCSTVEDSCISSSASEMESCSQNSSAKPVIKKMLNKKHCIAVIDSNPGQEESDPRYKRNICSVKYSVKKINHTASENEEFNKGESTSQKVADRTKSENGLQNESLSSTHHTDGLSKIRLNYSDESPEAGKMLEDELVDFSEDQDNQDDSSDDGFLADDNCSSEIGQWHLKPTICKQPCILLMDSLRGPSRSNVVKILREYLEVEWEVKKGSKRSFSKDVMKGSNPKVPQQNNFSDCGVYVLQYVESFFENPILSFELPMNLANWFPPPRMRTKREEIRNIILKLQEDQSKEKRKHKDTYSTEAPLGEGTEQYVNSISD
SENP1 conf: SENP1 (human) inhibition, single concentration confirmation. shares compounds with SENP1 FRET inh. recombinant SENP1, CyPet-SUMO1-YPet FRET cleavage. inhibition, % at 10 µM. hit rate 34% among 520. AID 651678; in the data active = inhibition mostly above about 35%, no sharp cut-off; inactive = mostly below about 32%;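 also: 0% = enzyme with DMSO and 100% = no enzyme control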
SENP1 kinetic: SENP1 (human) inhibition, kinetic confirmation; shares compounds with SENP1 FRET inh; recombinant SENP1, CyPet-SUMO1-YPet FRET kinetic cleavage; inhibition, % at 10 µM; hit rate 26% among 520; AID 651690; in the data active = inhibition mostly above about 32%, no sharp cut-off; inactive = mostly below about 29%;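 also: 0% = DMSO with enzyme and 100% = no enzyme substrate only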
Numbers without * were called inactive; . = no result shown. An excerpt weighted towards active compounds, which were near 2.6% of everything screened.

SMILES	Platelet DG rel	SENP8 block-1	SENP8 block-2	SENP7 block	SENP1 FRET inh	SENP6 block	SENP1 conf	SENP1 kinetic
CN(C)CCNc1cccc2sc3ccc(O)cc3c(=O)c12	.	.	36	.	49*	.	57*	26
Cc1c(C)c2ccc(OCC(=O)NCc3ccccn3)cc2oc1=O	11	0	-305	-5	0	11	.	.
CCCCCN(C(=O)CN1CCC(Cc2ccccc2)CC1)c1c(N)n(CCCC)c(=O)[nH]c1=O	-2	-7	-5	-1	-46	-25	.	.
CC1(C(=O)Nc2ccc(Cl)c(C(F)(F)F)c2)Cc2c(-c3ccc4c(c3)OCO4)ccnc2O1 (stereo not given)	.	.	-73	.	0	.	.	.
Cc1ccc2cc(/C=C(\C#N)C(N)=O)c(N3CCCCC3)nc2c1	0	-12	-63	9	75*	-3	50*	39*
O=C(NNc1nc2ccccc2s1)Nc1ccccc1	2	-9	-4	1	-1	-24	.	.
COc1ccc2c(C)cc(SCC(=O)N3CCOCC3)nc2c1	-5	6	-47	3	67*	1	50*	36*
COc1ccc(C(=O)C(C)[n+]2ccc(C)c3ccccc32)cc1[N+](=O)[O-] (stereo not given)	1	-3	10	8	78*	0	6	8
Cn1c(C(=O)NCCc2ccccc2)cc(=O)n(C)c1=O	6	1	16	0	2	20	.	.
CCN(Cc1cccc(F)c1)C(=O)c1ccc2ccccc2n1	5	6	-19	5	-6	37	.	.
O=C(O)c1cccc(N2C(=O)c3ccc(Oc4ccc(Cl)cc4)cc3C2=O)c1	4	12	6	-2	3	-6	.	.
COc1ccc(C(=O)NCC(=O)N/N=C/c2ccc(C)o2)cc1OC	-15	-10	8	-7	0	-5	.	.
CCOC(=O)C[C@@H]1OC[C@H](C)N1S(=O)(=O)c1ccc(C)cc1	.	.	7	.	4	.	.	.
CN1CCN(S(=O)(=O)c2ccc3c(c2)oc(=O)n3C)CC1	9	-2	5	2	33*	-13	1	9
CC(=O)Nc1ccc(S(=O)(=O)N2CCC(C(=O)N[C@@H](C)C(=O)NC3CCCC3)CC2)cc1	-1	-5	4	14	2	-7	.	.
Cc1ccc2nc3sc(C(=O)NCc4ccco4)c(N)c3cc2c1	10	-8	-44	-1	34*	-2	110*	71*
CCOC(=O)Cc1csc(NS(=O)(=O)c2ccc([N+](=O)[O-])cc2)n1	2	1	22	1	2	8	.	.
Cc1[nH]n(-c2cccc3ccccc23)c(=O)c1/C=N/c1sc2c(c1C#N)CCC2	-2	4	14	-1	-3	7	.	.
COc1ccc(-c2cnnc(N/N=C/c3ccc(-c4ccc([N+](=O)[O-])cc4)o3)n2)cc1	.	.	25	.	36*	.	-2	9
COc1ccc(C2C(C(C)=O)=C(C)N=c3s/c(=C\c4ccco4)c(=O)n32)c(OC)c1 (stereo not given)	-2	-7	16	-7	37*	-1	41*	32*
Cc1ccc(-n2cnc3sc(C)c(C)c3c2=O)cc1	12	0	32	1	37*	-11	-14	1
O=[N+]([O-])c1ccc2[nH]c(O)c(N=Nc3ccc(F)cc3)c2c1	-2	-20	36	-9	56*	-27	10	5
Cc1ccc(C2/C=C\CC(NC(=O)OCC3c4ccccc4-c4ccccc43)CC(=O)N2Cc2ccccc2)cc1 (stereo not given)	.	.	13	-8	2	.	.	.
COc1ccc2c(-c3ccccc3)cc(SCC(N)=O)nc2c1	1	-2	-120	-1	30*	-9	14	17
COc1ccc(-c2ccc3c(c2)S(=O)(=O)c2cccc(C(=O)NCc4cc(C)oc4C(F)(F)F)c2C3=O)cc1OC	.	8	-10	-1	59*	-7	44*	34*
SMILES	Platelet DG rel	SENP8 block-1	SENP8 block-2	SENP7 block	SENP1 FRET inh	SENP6 block	SENP1 conf	SENP1 kinetic
Cc1ccc(S(=O)(=O)CCSc2ccc(C(F)(F)F)cn2)cc1	-9	-11	18	-2	0	-33	.	.
OCC[C@@H]1C[C@H](O)[C@@H](O)[C@@]2(Cc3ccccc3O2)O1	5	6	18	-3	-2	-19	.	.
COC(=O)C(OC(=O)c1ccccc1)C(C)Br (stereo not given)	.	-2	17	9	1	-8	.	.
O=C(COC(=O)c1cc(=O)[nH]c(=O)[nH]1)Nc1cccc(Cl)c1	.	-8	5	-3	3	-15	.	.
COc1cc(/C=N/n2c(SC)nnc(C(C)(C)C)c2=O)ccc1O	-4	-4	25	2	52*	-22	12	8
Clc1cnc(N/N=C/c2cccs2)c(Cl)c1	0	10	-36	3	-8	10	.	.
COC(=O)c1ccc(COc2ccc(Cl)cc2)o1	-4	32	14	-1	2	19	.	.
CCn1cc(C(=O)O)c(=O)c2cc(F)c(N/N=C/c3ccccc3[N+](=O)[O-])cc21	4	-4	14	2	34*	-6	-4	0
Cc1cc(C)c2c(c1)/C(=N\N=c1\sc3ccccc3n1C)C(=O)N2	0	1	33	-13	37*	14	2	4
Cc1nc(C)c(C(=O)OCC(=O)Nc2ccccc2SCC#N)s1	.	13	1	-3	45*	-10	6	8
COCC(=O)N1C[C@H]2CON(C)[C@H]2C[C@H]1c1cccc(-c2ccc(C#N)cc2)c1	.	.	7	.	-1	.	.	.
Cc1nc(N2CCN(Cc3ccc(Cl)cc3)CC2)c2oc3ccccc3c2n1	1	-16	-2	-8	3	-11	.	.
Cc1ccc(C(=O)/C=C\C(=O)c2ccc(C)cc2)cc1	22	.	23	.	0	.	.	.
CC(=O)c1ccc(Sc2ccccc2N)c([N+](=O)[O-])c1	-2	-6	-142	3	37*	-32	15	7
O=c1c2ccccc2nc(/C=C/c2c[nH]c3ccccc23)n1CCO	0	0	-183	0	-36	3	.	.
Cc1ccc2nc(SCC(=O)Nc3ccccc3N3CCOCC3)c(C#N)cc2c1	-6	6	19	4	33*	12	-11	-12
CCOc1ccccc1NC(=O)c1cc(C(=O)c2cc(OC)ccc2O)coc1=N	9	-2	18	3	46*	-2	16	16
CC(C)c1ccc2nc3sc(C(=O)N4CCc5ccccc5C4)c(N)c3cc2c1	4	5	-66	4	61*	14	81*	51*
CCOC(=O)/C=C/c1cc(F)ccc1O	.	.	-408	.	66*	.	40*	38*

Source: PubChem BioAssay
